Test results: ChEMBL document CHEMBL5230171, “Expanding the structure-activity relationships of alkynyl diphenylurea scaffold as promising antibacterial agents” (RSC Med Chem, 2023)
The source made the active and inactive calls.

Tests used:
Staphylococcus aureus [1] = assay: Induction of drug resistance in methicillin resistant Staphylococcus aureus NRS384 USA300 assessed as fold change in MIC measured from passage 5 to 14 by broth microdilution method; format: functional
Procedure, shortened: (§1)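 Multi-step resistance in MRSA USA300 over 14 consecutive passages, with rifampicin as the control antibiotic. The MIC was determined by broth microdilution at each passage. Resistance was defined as a greater than four-fold rise over the initial MIC.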

Staphylococcus aureus [2] = assay: Induction of drug resistance in methicillin resistant Staphylococcus aureus NRS384 USA300 assessed as fold change in MIC measured after 4 passages by broth microdilution method; format: functional; procedure, shortened: as §1
Escherichia coli = assay: Antibacterial activity against Escherichia coli JW55031 assessed as inhibition of bacterial growth incubated for 18 to 20 hrs by CLSI protocol based broth microdilution method; format: functional; conditions: time 18-20 hrs
Procedure, shortened: (§2)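 Staphylococcal and E. coli strains were diluted from a 0.5 McFarland suspension in cation-adjusted Mueller Hinton broth to ~5 × 10^5 CFU mL−1. They were incubated with serial dilutions of test agent in broth microdilution, and the MIC was recorded.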

Staphylococcus aureus [3] = assay: Antibacterial activity against methicillin resistant Staphylococcus aureus NRS384 USA300 assessed as inhibition of bacterial growth incubated for 18 to 20 hrs by CLSI protocol based broth microdilution method; format: functional; conditions: time 18-20 hrs
Procedure, shortened: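 Broth microdilution against staphylococcal clinical isolates. Each strain was prepared as a 0.5 McFarland suspension and diluted in cation-adjusted Mueller Hinton broth to ~5 × 10^5 CFU mL−1. Serial dilutions of test agents in DMSO stock were incubated with the bacteria, and the MIC was recorded.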

Clostridioides difficile = assay: Antibacterial activity against Clostridioides difficile ATCC BAA 1870 assessed as inhibition of bacterial growth incubated for 18 to 20 hrs by CLSI protocol based broth microdilution method; format: functional; conditions: time 18-20 hrs
Procedure, shortened: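 C. difficile was diluted from a 0.5 McFarland suspension in BHI supplemented with hemin and vitamin K. It was incubated with serial dilutions of test agent in broth microdilution, and the MIC was recorded.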

Staphylococcus aureus [4] = assay: Antibacterial activity against vancomycin resistant Staphylococcus aureus 12 assessed as inhibition of bacterial growth at 0.5 ug/ml incubated for 18 to 20 hrs by CLSI protocol based broth microdilution method; format: functional, organism-based; conditions: dose 0.5 µg/ml, time 18-20 hrs
Staphylococcus aureus [5] = assay: Antibacterial activity against methicillin resistant Staphylococcus aureus 119 assessed as inhibition of bacterial growth at 0.5 ug/ml incubated for 18 to 20 hrs by CLSI protocol based broth microdilution method; format: functional, organism-based; conditions: dose 0.5 µg/ml, time 18-20 hrs
Staphylococcus aureus [6] = assay: Antibacterial activity against vancomycin resistant Staphylococcus aureus 10 assessed as inhibition of bacterial growth at 0.5 ug/ml incubated for 18 to 20 hrs by CLSI protocol based broth microdilution method; format: functional, organism-based; conditions: dose 0.5 µg/ml, time 18-20 hrs
Staphylococcus aureus [7] = assay: Antibacterial activity against vancomycin resistant Staphylococcus aureus 9 assessed as inhibition of bacterial growth at 0.5 ug/ml incubated for 18 to 20 hrs by CLSI protocol based broth microdilution method; format: functional, organism-based; conditions: dose 0.5 µg/ml, time 18-20 hrs
Vero = assay: Cytotoxicity against African green monkey Vero cells assessed as reduction in cell viability at 64 ug/ml incubated for 24 hrs by MTS assay; format: toxicity, cell-based; conditions: chlorocebus sabaeus, dose 64 µg/ml
Procedure, shortened: (§3)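 Vero or HaCaT cells were exposed to 32, 64 and 128 μg mL−1 compound in triplicate for 24 h at 37 °C, 5% CO2, with a DMSO control. MTS was then added for 4 h and OD490 read. Analysis used two-way ANOVA with Dunnett's post hoc test (p < 0.05).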

Staphylococcus aureus [8] = assay: Antibacterial activity against methicillin resistant Staphylococcus aureus 123 assessed as inhibition of bacterial growth at 0.5 ug/ml incubated for 18 to 20 hrs by CLSI protocol based broth microdilution method; format: functional, organism-based; conditions: dose 0.5 µg/ml, time 18-20 hrs
Staphylococcus aureus [9] = assay: Antibacterial activity against methicillin resistant Staphylococcus aureus 386 assessed as inhibition of bacterial growth at 0.5 ug/ml incubated for 18 to 20 hrs by CLSI protocol based broth microdilution method; format: functional, organism-based; conditions: dose 0.5 µg/ml, time 18-20 hrs
Staphylococcus aureus [10] = assay: Antibacterial activity against methicillin sensitive Staphylococcus aureus 107 assessed as inhibition of bacterial growth at 0.5 ug/ml incubated for 18 to 20 hrs by CLSI protocol based broth microdilution method; format: functional, organism-based; conditions: dose 0.5 µg/ml, time 18-20 hrs; procedure, shortened: as §2
Staphylococcus aureus [11] = assay: Antibacterial activity against methicillin resistant Staphylococcus aureus 384 assessed as inhibition of bacterial growth at 0.5 ug/ml incubated for 18 to 20 hrs by CLSI protocol based broth microdilution method; format: functional, organism-based; conditions: dose 0.5 µg/ml, time 18-20 hrs
Staphylococcus aureus [12] = assay: Antibacterial activity against methicillin sensitive Staphylococcus aureus 6538 assessed as inhibition of bacterial growth at 0.5 ug/ml incubated for 18 to 20 hrs by CLSI protocol based broth microdilution method; format: functional, organism-based; conditions: dose 0.5 µg/ml, time 18-20 hrs; procedure, shortened: as §2
Staphylococcus aureus [13] = assay: Antibacterial activity against methicillin resistant Staphylococcus aureus 385 assessed as inhibition of bacterial growth at 0.5 ug/ml incubated for 18 to 20 hrs by CLSI protocol based broth microdilution method; format: functional, organism-based; conditions: dose 0.5 µg/ml, time 18-20 hrs
[14] = Cytotoxicity against human HaCaT cells assessed as tolerance by measuring cell viability upto 128 ug/ml incubated for 24 hrs by MTS assay relative to control; format: toxicity, cell-based; conditions: up to 128 µg/mL, read-out: Activity; procedure, shortened: as §3
[15] = Cytotoxicity against African green monkey Vero cells assessed as tolerance by measuring cell viability upto 128 ug/ml incubated for 24 hrs by MTS assay relative to control; format: toxicity, cell-based; conditions: chlorocebus sabaeus, up to 128 µg/mL, read-out: Activity; procedure, shortened: as §3
[16] = Cytotoxicity against human HaCaT cells assessed as tolerance by measuring cell viability at 64 ug/ml incubated for 24 hrs by MTS assay relative to control; format: toxicity, cell-based; conditions: at 64 µg/mL, read-out: Activity; procedure, shortened: as §3
Staphylococcus aureus [17] = assay: (§4) Antibacterial activity against methicillin resistant Staphylococcus aureus NRS384 USA300 infected in Balb/c mouse model of skin infection assessed as reduction in inflammation administered topically twice daily for three consecutive days from day 4 to 6 and measured 24 hrs post last dose; format: functional, organism-based; conditions: route top, time 4.0 day
Procedure, shortened: (§5)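 Mice were anesthetized with 2,2,2-tribromoethanol and injected subcutaneously with 100 μL containing 2 × 10^9 CFU MRSA USA300 in 0.5% HPMC in saline. Topical treatment used a petroleum jelly vehicle, with a fusidic acid positive control. Lesions were photographed 24 h after the last dose. A ~1.5 cm2 skin patch (homogenized in 1 mL saline) and the spleen (in 0.5 mL) were serially diluted and plated on MSA at 37 °C overnight for CFU.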

Staphylococcus aureus [18] = assay: as §4, with “bacterial burden in skin lesions” for “inflammation”; format: functional; conditions: route top; time 4 day; procedure, shortened: as §5
Staphylococcus aureus [19] = assay: Antibacterial activity against methicillin resistant Staphylococcus aureus NRS384 USA300 infected in Balb/c mouse model of skin infection assessed as healing administered topically twice daily for three consecutive days from day 4 to 6 and measured 24 hrs post last dose; format: functional, organism-based; conditions: route top, time 4.0 day; procedure, shortened: as §5

Structure (SMILES) | Activity (Staphylococcus aureus [4]) | Activity (Staphylococcus aureus [5]) | Activity (Staphylococcus aureus [6]) | Activity (Staphylococcus aureus [7]) | Activity (Staphylococcus aureus [8]) | Activity (Staphylococcus aureus [9]) | Activity (Staphylococcus aureus [10]) | Activity (Staphylococcus aureus [11]) | Activity (Staphylococcus aureus [12]) | Activity (Staphylococcus aureus [13]) | other results
CO[C@H]1/C=C/O[C@@]2(C)Oc3c(C)c(O)c4c(O)c(c(/C=N/N5CCN(C)CC5)c(O)c4c3C2=O)NC(=O)/C(C)=C\C=C\[C@H](C)[C@H](O)[C@@H](C)[C@@H](O)[C@@H](C)[C@H](OC(C)=O)[C@@H]1C [RIFAMPIN] |  |  |  |  |  |  |  |  |  |  | fold change (FC) (Staphylococcus aureus [1]): 15; fold change (FC) (Staphylococcus aureus [2]): >4
C/C(=N\NC(=N)N)c1ccc(NC(=O)Nc2ccc(C#CC3CC3)cc2)cc1 |  |  |  |  |  |  |  |  |  |  | MIC (Escherichia coli): ≥ 64 mg/L; MIC (Staphylococcus aureus [3]): ≥ 64 mg/L; MIC (Clostridioides difficile): ≥ 64 mg/L
C/C(=N\NC(=N)N)c1ccc(NC(=O)Nc2ccc(C#CC(C)(C)O)cc2)cc1 | Active | Active | Active | Active | Active | Active | Active | Active | Active | Active | Activity (Vero): Non-Toxic; viability at 24 h [14]: 100%
C/C(=N\NC(=N)N)c1ccc(NC(=O)Nc2ccc(C#CC3(N)CCCCC3)cc2)cc1 | Active | Active | Active | Active | Active | Active | Active | Active | Active | Active | viability at 24 h [15]: 100%; viability at 24 h, 64 ug/ml [16]: 100%
CC(=O)O[C@H]1C[C@@]2(C)[C@@H](C[C@@H](O)[C@H]3[C@@]4(C)CC[C@@H](O)[C@@H](C)[C@@H]4CC[C@@]32C)/C1=C(\CCC=C(C)C)C(=O)O [FUSIDIC ACID] |  |  |  |  |  |  |  |  |  |  | Activity (Staphylococcus aureus [17]): Active; Activity (Staphylococcus aureus [18]): 1.5 log10CFU/ml; Activity (Staphylococcus aureus [19]): Active
